We go through 69 compounds from ChEMBL document CHEMBL4130408, “Photoactivation provides a mechanistic explanation for pan-assay interference behaviour of 2-aminopyrroles in lipoxygenase inhibition” (Eur J Med Chem, 2017).

The test has as its target T1, Polyunsaturated fatty acid lipoxygenase ALOX15 (Homo sapiens) (UniProt P16050).
T1 sequence (whole entry): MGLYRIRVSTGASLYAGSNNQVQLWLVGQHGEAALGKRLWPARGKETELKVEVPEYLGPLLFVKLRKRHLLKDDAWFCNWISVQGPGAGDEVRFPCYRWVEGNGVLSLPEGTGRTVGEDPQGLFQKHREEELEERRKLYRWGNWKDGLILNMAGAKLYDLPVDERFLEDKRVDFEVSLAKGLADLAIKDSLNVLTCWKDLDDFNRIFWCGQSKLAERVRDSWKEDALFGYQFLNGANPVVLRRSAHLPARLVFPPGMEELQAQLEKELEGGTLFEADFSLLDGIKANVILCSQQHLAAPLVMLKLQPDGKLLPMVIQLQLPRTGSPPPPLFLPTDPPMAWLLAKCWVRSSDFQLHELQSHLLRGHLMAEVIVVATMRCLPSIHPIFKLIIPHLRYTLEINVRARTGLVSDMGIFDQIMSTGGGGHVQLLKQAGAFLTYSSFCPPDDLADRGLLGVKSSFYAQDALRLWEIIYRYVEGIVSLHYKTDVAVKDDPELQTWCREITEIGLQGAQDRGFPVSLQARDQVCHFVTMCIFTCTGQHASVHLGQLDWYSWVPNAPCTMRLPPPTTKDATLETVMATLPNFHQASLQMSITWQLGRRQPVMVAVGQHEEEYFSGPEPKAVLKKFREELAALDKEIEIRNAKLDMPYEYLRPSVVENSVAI
Description: Inhibition of recombinant human 15-LOX-1 expressed in Escherichia coli BL21(DE3) assessed as residual activity at 50 uM using linoleic acid as substrate preincubated for 10 mins followed by substrate addition. Put shortly: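 h-15-LOX-1 (1:100 enzyme stock, 1:400 final) preincubated 10 min at room temperature with inhibitor in 25 mM HEPES pH 7.4, then linoleic acid added to 25 µM final (inhibitor 50 µM final). 13(S)-HpODE formation read as A234 over time, rate taken from linear part within first 16 min; no-inhibitor = 100%, no-enzyme = 0%. Triplicate.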
As to `Nc1[nH]c(C(=O)c2ccccc2)c(-c2cccc3ccccc23)c1C(=O)NCc1ccccc1`, the Activity is 92.5%.

For `COc1ccc(C(=O)c2[nH]c(N)c(C(=O)NCCc3c[nH]c4ccccc34)c2-c2ccccc2C(F)(F)F)cc1`, the Activity is 97.2%.

With `Nc1[nH]c(C(=O)c2ccccc2)c(-c2ccc(Cl)c(F)c2)c1C(=O)c1c[nH]c2ccccc12`, the Activity amounted to 91.7%.

As for `COc1ccccc1CCNC(=O)c1c(N)[nH]c(C(=O)c2ccccc2)c1-c1ccc(Cl)cc1Cl`, the Activity was determined as 91.7%.

In the case of `Nc1[nH]c(C(=O)c2ccccc2)c(-c2ccccc2[N+](=O)[O-])c1C(=O)NCCc1c[nH]c2ccccc12`, the Activity is 98.1%.

Take `Nc1[nH]c(C(=O)c2ccccc2)c(-c2cccc(C(F)(F)F)c2)c1C(=O)NCc1cccc2ccccc12`: the Activity came to 2.31%.

Regarding `Nc1[nH]c(C(=O)c2ccccc2)c(-c2ccc(Br)cc2)c1C(=O)NCCCN1CCOCC1`, the Activity was determined as 104%.

For the compound `Nc1[nH]c(C(=O)c2ccccc2)c(-c2ccc(Br)cc2)c1C(=O)c1ccc(Br)cc1`, the Activity was found to be 62.2%.

As for `Nc1[nH]c(C(=O)c2ccccc2)c(-c2ccccc2Br)c1C(=O)NCCc1ccc(Cl)cc1Cl`, the Activity turned out to be 93.8%.

In the case of `Nc1[nH]c(C(=O)c2ccc(Br)cc2)c(-c2ccncc2)c1C(=O)c1ccccc1`, the Activity is 109%.

For `Nc1[nH]c(C(=O)c2ccccc2)c(-c2ccc3ccccc3c2)c1C(=O)NCc1cccc2ccccc12`, the Activity turned out to be 98.6%.

On to `COc1ccc(-c2c(C(=O)c3ccccc3)[nH]c(N)c2C(=O)NCCc2c[nH]c3ccccc23)cc1`, for which the Activity is 35.3%.

Turning to `Nc1[nH]c(C(=O)c2ccccc2)c(-c2ccc(Br)cc2)c1C(=O)c1cccs1`, the Activity is 81.3%.

For `CC(C)(C)C(=O)c1c(N)[nH]c(C(=O)c2ccccc2)c1-c1ccccc1`, the Activity was 112%.

Take `Nc1[nH]c(C(=O)c2ccccc2)c(-c2ccc3ccccc3c2)c1C(=O)NCc1ccc(-c2ccccc2)cc1`: the Activity was found to be 122%.

In the case of `COC(=O)c1c(N)[nH]c(C(=O)c2ccccc2)c1-c1ccc(Br)cc1`, the Activity came to 94%.

Regarding `Nc1[nH]c(C(=O)c2ccccc2)c(-c2ccc(Br)cc2)c1C(=O)NCCc1c[nH]c2ccccc12`, the Activity worked out at 73.5%.

Take `Nc1[nH]c(C(=O)c2ccc(Br)cc2)c(-c2ccc(F)cc2)c1C(=O)NCCc1c[nH]c2ccccc12`: the Activity came to 68.9%.

Take `COc1ccc(C(=O)c2[nH]c(N)c(C(=O)NCCc3c[nH]c4ccccc34)c2-c2ccc(Cl)c(Cl)c2)cc1`: the Activity stood at 41.9%.

`Cc1[nH]c2ccccc2c1C(=O)c1c(N)[nH]c(C(=O)c2ccccc2)c1-c1ccc(Cl)cc1`: the Activity came to 79.7%.

As for `COc1ccccc1CCNC(=O)c1c(N)[nH]c(C(=O)c2ccccc2)c1-c1ccc(Br)cc1`, the Activity amounted to 64.5%.

As to `Nc1[nH]c(C(=O)c2ccccc2)c(-c2ccc3ccccc3c2)c1C(=O)NC1CC1`, the Activity amounted to 83.5%.

As for `Nc1[nH]c(C(=O)c2ccc(Br)cc2)c(-c2ccccc2Br)c1C(=O)NCCc1c[nH]c2ccccc12`, the Activity stood at 83.1%.

Take `Nc1[nH]c(C(=O)c2ccccc2)c(-c2ccc([N+](=O)[O-])cc2)c1C(=O)N1CCC(CO)CC1`: the Activity was found to be 85%.

Turning to `NC(=O)c1c(N)[nH]c(C(=O)c2ccccc2)c1-c1ccc2c(c1)OCO2`, the Activity was 92.3%.

Take `Nc1[nH]c(C(=O)c2ccccc2)c(-c2ccc(Cl)cc2)c1C(=O)NCc1ccccc1`: the Activity worked out at 97.3%.

For `Nc1[nH]c(C(=O)c2ccccc2)c(-c2ccc3c(c2)OCO3)c1C(=O)NCCc1c[nH]c2ccccc12`, the Activity was determined as 62.7%.

Regarding `Nc1[nH]c(C(=O)c2ccccc2)c(-c2ccc(Cl)cc2)c1C(=O)NCc1ccco1`, the Activity was 88.8%.

Consider `Nc1[nH]c(C(=O)c2ccccc2)c(-c2ccc(C(F)(F)F)cc2)c1C(=O)NCc1ccc(Cl)cc1Cl`, for which the Activity stood at 74.7%.

`COc1ccc(C(=O)c2[nH]c(N)c(C(=O)c3c[nH]c4ccccc34)c2-c2ccc(OC)cc2)cc1`: the Activity is 89.4%.

For the compound `Nc1[nH]c(C(=O)c2ccccc2)c(-c2cc(F)ccc2Br)c1C(=O)NCCc1c[nH]c2ccccc12`, the Activity is -29.7%.

`Nc1[nH]c(C(=O)c2ccc(Br)cc2)c(-c2ccc(Br)cc2)c1C(=O)NCc1ccc(-c2ccccc2)cc1`: the Activity was found to be 91.2%.

With `Nc1[nH]c(C(=O)c2ccc(Br)cc2)c(-c2ccc3ccccc3c2)c1C(=O)NCCc1c[nH]c2ccccc12`, the Activity is 36%.

With `COCCNC(=O)c1c(N)[nH]c(C(=O)c2ccc(Br)cc2)c1-c1ccc(Br)cc1`, the Activity is 103%.

In the case of `Nc1[nH]c(C(=O)c2ccccc2)c(-c2ccccc2Br)c1C(=O)c1cccs1`, the Activity was 59.8%.

Regarding `Nc1[nH]c(C(=O)c2ccccc2)c(-c2ccc(O)cc2)c1C(=O)NCCc1c[nH]c2ccccc12`, the Activity was determined as 53.3%.

For `Nc1[nH]c(C(=O)c2ccccc2)c(-c2ccc(Cl)cc2F)c1C(=O)NCCc1c[nH]c2ccccc12`, the Activity turned out to be 74.8%.

On to `Nc1[nH]c2cc(Cl)ccc2c1C(=O)NCCc1ccc(Cl)cc1`, for which the Activity came to 80.2%.

Consider `Nc1[nH]c(C(=O)c2ccccc2)c(-c2cccc(C(F)(F)F)c2)c1C(=O)c1c[nH]c2ccccc12`, for which the Activity was determined as 114%.

Consider `Nc1[nH]c(C(=O)c2ccccc2)c(-c2cccnc2)c1C(=O)NCCc1ccc(Cl)cc1Cl`, for which the Activity is 99.9%.

With `Nc1[nH]c2ccccc2c1C(=O)NC1CC1`, the Activity stood at 126%.

Turning to `Nc1[nH]c(C(=O)c2ccccc2)c(-c2ccc(Cl)cc2)c1C(=O)c1c[nH]c2cc(F)ccc12`, the Activity fell in the range of 86.5 to 87.5%.

As for `COc1ccc(CCNC(=O)c2c(N)[nH]c(C(=O)c3ccccc3)c2-c2ccc(N(C)C)cc2)cc1`, the Activity came to 66.4%.

As to `CN(C)CCCNC(=O)c1c(N)[nH]c(C(=O)c2ccc(Br)cc2)c1-c1ccc(Br)cc1`, the Activity worked out at 114%.

With `Nc1[nH]c2cc(C(F)(F)F)ccc2c1C(=O)NC1CCCCC1`, the Activity was determined as 125%.

Regarding `Nc1[nH]c(C(=O)c2ccc(Br)cc2)c(-c2ccc(Cl)c(Cl)c2)c1C(=O)NCCc1c[nH]c2ccccc12`, the Activity amounted to 50%.

Turning to `COc1ccc(C(=O)c2[nH]c(N)c(C(=O)NCCc3c[nH]c4ccccc34)c2-c2ccc(Cl)cc2Cl)cc1`, the Activity came out at 64.5%.

On to `CCCCCCCCCCCCCCNC(=O)c1c(N)[nH]c(C(=O)c2ccc(Br)cc2)c1-c1ccc(Br)cc1`, for which the Activity turned out to be 99.2%.

`Nc1[nH]c(C(=O)c2ccccc2)c(-c2ccccc2C(F)(F)F)c1C(=O)c1cccs1`: the Activity was 86.4%.

Consider `Nc1[nH]c(C(=O)c2ccccc2)c(-c2cccc(Br)c2)c1C(=O)c1ccccc1`, for which the Activity was found to be 61.2%.

Take `CCCCNC(=O)c1c(N)[nH]c(C(=O)c2ccc(F)cc2)c1-c1ccc(Cl)cc1C`: the Activity came out at 107%.

Regarding `Nc1[nH]c(C(=O)c2ccccc2)c(-c2ccc(Cl)cc2Cl)c1C(=O)NCCc1c[nH]c2ccccc12`, the Activity is 22.8%.

As for `Nc1[nH]c(C(=O)c2ccccc2)c(-c2ccccn2)c1C(=O)NCCCCl`, the Activity was 92.1%.

For the compound `Nc1[nH]c2cc(Cl)ccc2c1C(=O)N1CCOCC1`, the Activity turned out to be 107%.

As for `NC(=O)c1c(N)[nH]c(C(=O)c2ccccc2)c1-c1ccc(Br)cc1`, the Activity was 99.3%.

Turning to `Nc1[nH]c(C(=O)c2ccc(Br)cc2)c(-c2ccc(Br)cc2)c1C(=O)NCc1cccc2ccccc12`, the Activity turned out to be 77.6%.

With `Cc1ccc([C@H](C)NC(=O)c2c(N)[nH]c(C(=O)c3ccccc3)c2-c2cc(Cl)cc(Cl)c2)cc1`, the Activity amounted to 77.3%.

With `Nc1[nH]c(C(=O)c2ccccc2)c(-c2ccc(Cl)cc2Br)c1C(=O)c1cccs1`, the Activity is 91.2%.

As to `Nc1[nH]c(C(=O)c2ccc(Br)cc2)c(-c2ccccc2)c1C(=O)NCCc1c[nH]c2ccccc12`, the Activity is 69%.

As for `Nc1[nH]c(C(=O)c2ccc(Br)cc2)c(-c2ccncc2)c1C(=O)NCCc1c[nH]c2ccccc12`, the Activity turned out to be 86.1%.

In the case of `Nc1[nH]c(C(=O)c2ccc(Br)cc2)c(-c2ccc(Br)cc2)c1C(=O)NCc1ccc(F)cc1`, the Activity was 102%.

As for `Nc1[nH]c(C(=O)c2ccccc2)c(-c2cccnc2)c1C(=O)NC1CCCCC1`, the Activity came out at 77.5%.

In the case of `CC(C)(C)C(=O)c1c(N)[nH]c(C(=O)c2ccccc2)c1-c1ccc([N+](=O)[O-])cc1`, the Activity stood at 110%.

With `Nc1[nH]c2cc(C(F)(F)F)ccc2c1C(=O)N1CCN(CCc2ccccc2)CC1`, the Activity was 109%.

Consider `NC(=O)c1c(N)[nH]c(C(=O)c2ccccc2)c1-c1ccccc1Cl`, for which the Activity came to 114%.

Regarding `Nc1[nH]c(C(=O)c2ccccc2)c(-c2ccc3ccccc3c2)c1C(=O)NCc1ccc(F)cc1`, the Activity is 86%.

On to `Nc1[nH]c(C(=O)c2ccccc2)c(-c2ccccc2Br)c1C(=O)NCc1ccc(-c2ccccc2)cc1`, for which the Activity came to 91.3%.

Turning to `CC(C)(C)C(=O)c1c(N)[nH]c(C(=O)c2ccccc2)c1-c1ccc(Br)cc1`, the Activity was 87.2%.

On to `Nc1[nH]c(C(=O)c2ccccc2)c(-c2ccc(Cl)cc2)c1C(=O)NCCc1c[nH]c2ccccc12`, for which the Activity was 84.7%.
